Bioassay records from PubChem.
Hits are enriched below; roughly 2.2% of the tested compounds scored in any of these assays.
RanGTP-Imp inh = inhibitors of RanGTP-importin-beta interaction, primary screen, biochemical, FRET, CFP-Ran, YFP-importin-beta, homogeneous | cell-free CFP-Ran/YFP-importin-beta FRET ratio | inhibition, % (concentration not given with the values) | 300,000 compounds, 1.1% hits | AID 2216;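 active = more than half of the replicate wells show a fall in the fluorescence ratio signal beyond about 16%, limit read from the data, passing the limit was not always enough; inconclusive = exactly half of the replicate wells pass the set limit; inactive = fewer than half of replicates pass the limit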;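 also: 0% = DMSO wells and 100% = Ran loaded with GDP instead of GTP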
Tb hexokinase = blocks Trypanosoma brucei hexokinase 1 activity; recombinant TbHK1, G6PDH-coupled NADH A340; inhibition, % at 10 µM; 220,000 compounds, 0.11% hits;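 active = inhibition of 50% or more in the single-dose primary screen; inactive = inhibition below 50%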
Hck Nef HTS = inhibitors of human Hck kinase activated by Nef. AID 463187. Recombinant Hck-YEEI plus Nef, Z-Lyte FRET kinase assay. inhibition, % at 20 µM. 220,000 compounds, 0.68% hits;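 active = Hck-Nef kinase inhibition above about 50%, limit read from the data; inactive = inhibition below that limit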;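 also: 0% = DMSO with Hck plus Nef and 100% = Hck alone without Nef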
Runt-CBFb FRET = Runt domain-CBFb interaction inhibition. Q01196+Q13951. Cerulean-Runt/Venus-CBFb FRET ratio 530/480, 1 h. inhibition, % at 20 µM. 220,000 compounds, 0.46% hits. AID 1496;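 active = inhibition over about 50% at 20 µM in the single-dose screen, limit read from the data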;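 also: 0% = DMSO wells and 100% = excess unlabeled CBFb competitor control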
Target sequence (Q01196 whole entry, looked up, the tested form may be a part): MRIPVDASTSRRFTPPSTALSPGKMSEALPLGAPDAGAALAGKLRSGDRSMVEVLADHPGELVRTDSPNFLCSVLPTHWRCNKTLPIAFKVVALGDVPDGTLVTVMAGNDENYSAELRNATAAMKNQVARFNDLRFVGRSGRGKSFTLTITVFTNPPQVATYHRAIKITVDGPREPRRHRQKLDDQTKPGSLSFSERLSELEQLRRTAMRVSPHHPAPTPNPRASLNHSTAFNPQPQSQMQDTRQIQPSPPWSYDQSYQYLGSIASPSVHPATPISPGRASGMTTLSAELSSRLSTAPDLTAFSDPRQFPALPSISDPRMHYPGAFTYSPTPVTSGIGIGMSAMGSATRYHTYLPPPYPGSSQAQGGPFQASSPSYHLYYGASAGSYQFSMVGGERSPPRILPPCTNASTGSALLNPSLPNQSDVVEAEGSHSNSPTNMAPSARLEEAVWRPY
Target sequence (Q13951 whole entry, looked up, the tested form may be a part): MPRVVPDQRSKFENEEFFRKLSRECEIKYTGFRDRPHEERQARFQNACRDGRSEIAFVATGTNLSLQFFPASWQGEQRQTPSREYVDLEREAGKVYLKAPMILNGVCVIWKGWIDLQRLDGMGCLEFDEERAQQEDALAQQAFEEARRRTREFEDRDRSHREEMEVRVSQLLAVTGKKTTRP
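System: Cerulean-labeled Runt domain protein | Quantity: 100 nM of each labeled protein | Schedule: 1 h compound exposure, room temperature | Detection: Fluorescence energy transfer, 422 nm excitation, 530/480 nm emission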
Runt-SMMHC FRET = Runt domain-CBFb-SMMHC interaction inhibition; inhibition, % at 20 µM; Q01196+Q13951; AID 1434; 220,000 compounds, 0.74% hits; Cerulean-Runt/Venus-CBFb-SMMHC FRET ratio 530/480, 1 h;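 active = mean inhibition across duplicate retests at 20 µM reaching about 50%, limit read from the data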;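 also: 0% = DMSO wells and 100% = wells with excess untagged CBFb-SMMHC; inhibitors lower the FRET ratio by blocking Runt binding to CBFb-SMMHC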
14-3-3 Bad PPI = disrupts binding of bovine 14-3-3 zeta to phospho-Bad peptide | inhibition, % at 21.7 µM | P63103 | 220,000 compounds, 0.71% hits | AID 781 | TR-FRET 14-3-3zeta/Dy647-pBad peptide displacement, 1 h;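 active = inhibition above about 70%, limit read from the data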;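 also: 0% = full 14-3-3 plus peptide FRET controls and 100% = background without 14-3-3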
* hit, by the source's call; ? = inconclusive; . = no result given; [ ] = remark or other dose.

SMILES	RanGTP-Imp inh	Tb hexokinase	Hck Nef HTS	Runt-CBFb FRET	Runt-SMMHC FRET	14-3-3 Bad PPI
Cc1ccc(-n2c3nc(=O)n(C)c(=O)c-3cc3ccccc32)cc1	86*	-12	28	10	81*	45
Cc1cccn2c(=O)c3cc(C(=O)NC4CCCC4)c(=N)n(CC4CCCO4)c3nc12 (stereo not given)	192*	.	.	.	.	.
Cc1cccn2c(=O)c3cc(C(=O)NCCN4CCOCC4)n(Cc4ccccc4)c3nc12	.	.	.	2	6	.
Cc1c2ccccc2nc2ccccc12	4	.	.	.	.	.
C=CCN=C1SC(C)(C)C(=O)N1S(=O)(=O)c1ccc(C)cc1	2	-3	-1	0	-1	95*
CCn1c2ccccc2c2nc3cc(OC)c(OC)cc3nc21	89*	-6	16	2	4	1
O=C(O)CCC(=O)NNc1nc2ccccc2nc1-c1ccccc1	0	-9	13	0	-2	-4
COc1ccc(C(=O)Nc2nnc(CC(=O)N/N=C/c3ccc(O)cc3O)s2)cc1	108*	.	.	.	.	.
COC(=O)C(NS(=O)(=O)c1ccc(C)cc1)c1ccccc1 (stereo not given)	-3	14	16	1	-3	16
Cc1ccc2c(cnn2C(=O)CCCC(=O)NCc2ccc(Cl)cc2)c1	26*	.	.	.	.	.
O=S1(=O)N=C(Nc2ccc(N3CCOCC3)cc2)c2ccccc21	.	-12	-6	-2	1	9
Fc1ccc(C2=NN(c3ccccc3)C(c3ccco3)C2)cc1 (stereo not given)	-2	-3	29	8	2	-13
Cc1cccc(N2CCN(C(=O)Cn3sc4nc(C)cc(C)c4c3=O)CC2C)c1 (stereo not given)	2	4	1	-20	74*	-7
CC1CCc2cc(F)ccc2N1C(=O)C12CCC(C)(C(=O)O1)C2(C)C (stereo not given)	-1	0	-5	-1	-4	92*
O=C(COc1ccccc1[N+](=O)[O-])Nc1ccc2oc(=O)ccc2c1	1	.	.	.	.	.
CCCCc1nc2cc(C(=O)N3CCCCC3CCNC(C)=O)ccc2o1 (stereo not given)	2	.	.	.	.	.
CCCCCCCCOc1ccc(C2OC34CCCCC3C(C#N)(C#N)C2(C#N)C(=N)O4)cc1 (stereo not given)	44*	4	4	25	56*	-2
O=[N+]([O-])c1cccc(C2CC(c3ccccc3)=NN2c2ccccc2)c1 (stereo not given)	0	.	.	.	.	.
CCOc1ccc(C(=O)NC(C(=O)NCc2cccnc2)C(C)C)cc1 (stereo not given)	7	.	.	.	.	.
COCCCN(C(=O)Nc1cccc(Cl)c1)C(C)c1ccccn1 (stereo not given)	-3	1	0	-2	4	73*
COC(=O)Cc1cc(=O)n2[nH]c(SC)nc2n1	?	-3	-1	0	-1	7
CCS(=O)(=O)N1CCCC(C(=O)NC2CCCC2)C1 (stereo not given)	-1	-3	1	-2	-4	89*
Cc1cccc2cc3c(NC(=O)c4ccccn4)nn(C)c3nc12	35*	-8	26	57*	86	4
CSCCC(NC(=O)c1ccco1)C(=O)Nc1ccc(C)cn1 (stereo not given)	-1	.	.	.	.	.
CCN1CCC2(CC1)Oc1c(OC)cccc1C1CC(c3cccnc3)=NN12 (stereo not given)	-1	-5	-11	0	4	-6
SMILES	RanGTP-Imp inh	Tb hexokinase	Hck Nef HTS	Runt-CBFb FRET	Runt-SMMHC FRET	14-3-3 Bad PPI
COCCn1c(=NC(=O)c2ccc(S(=O)(=O)N3CCc4ccccc4C3)cc2)sc2cc(S(N)(=O)=O)ccc21	1	-20	7	-7	-6	3
CC1=Nc2cccc([N+](=O)[O-])c2NC(=O)C1	.	6	-14	0	2	5
Cc1ccc(C(=O)N2CCN(Cc3ccc4c(c3)OCO4)CC2)cc1[N+](=O)[O-]	2	1	-5	-1	1	-13
NC(=O)c1nsc(C(=O)N(Cc2ccc(F)cc2)C(C(=O)NC2CCCC2)c2ccco2)c1N (stereo not given)	5	.	.	.	.	.
COc1ccc(/C=C/C(=O)NCC(c2ccc(F)cc2)N2CCOCC2)cc1OC (stereo not given)	-2	-22	15	0	-1	-3
COC(=O)c1c(NC(=O)C(C)(C)C)sc2c1CCN(Cc1ccccc1)C2	32*	.	.	.	.	.
CCOC(=O)/C(C#N)=C/c1c(N2CCN(C)CC2)nc2ccccn2c1=O	101*	.	.	.	.	.
CN(C(=O)CN(c1ccccc1)S(=O)(=O)c1ccc(F)cc1)C1CCS(=O)(=O)C1 (stereo not given)	?	-17	13	0	-2	-2
CC(C)C(c1nnnn1Cc1ccco1)N1CCN(C2CCCC2)CC1 (stereo not given)	7	4	-1	1	-3	43
COc1ccc(C)cc1S(=O)(=O)Nc1ccncc1	14*	2	27	1	-4	-6
Cc1ccnc(NCn2nnc3ccccc32)c1	6	-4	1	-1	2	3
O=C(CCCCl)Oc1ccc2cc(-c3ccc4ccccc4n3)c(=O)oc2c1	102*	-13	-4	19	86*	-5
Cc1ccc(/C=C2\Oc3cc(OCC(=O)NN)ccc3C2=O)o1	54*	.	.	.	.	.
CCOC(=O)C1CCN(c2nc3ccccc3n2CC(=O)c2ccccc2)CC1	21*	-3	21	2	-1	-4
OC(COCC1COc2ccccc2O1)CN1CCN(c2ccccn2)CC1 (stereo not given)	9	2	0	-1	3	80*
O=C(O)CC(CCc1ccccc1)OC1OC(CO)C(O)C(O)C1O (stereo not given)	.	73*	49	10	-3	19
O=c1cc(CN2CCOCC2)c2cc(Cl)c(O)cc2o1	73*	.	.	.	.	.
Cc1ccc(C2C(C#N)=C(N)Oc3cc(N)ccc32)cc1 (stereo not given)	90*	.	.	.	.	.
COc1ccccc1/C=C/C=N/n1c(-c2n[nH]c3c2CCC3)n[nH]c1=S	3	31	-7	13	16	-5
COc1ccc2c(c1)CC(C1(O)C(=O)N(C)c3ccccc31)C2=O (stereo not given)	9	1	-1	2	-3	74*
CC1C=CCC2C(=O)N(c3cc(Cl)ccc3O)C(=O)C12 (stereo not given)	4	-9	-53	-1	3	-7
CCN1CC=C2C(C#N)=C(N)C(C#N)(C#N)C(c3cc(Cl)ccc3Cl)C2C1 (stereo not given)	56*	-27	10	73*	65*	28
O=C(Nc1cccc(F)c1)N1CCN(C(=O)c2ccco2)CC1	3	.	.	.	.	.
